From ChEMBL document CHEMBL1128227, “Cosalane analogues with enhanced potencies as inhibitors of HIV-1 protease and integrase” (J Med Chem, 1995)
Values after ≈ are worked out from the molar mass of the structure shown.

Legend:
CCRF-CEM = assay: Cytotoxical effect against CEM cell lines was determined by reduction of cellular viability; type: functional; conditions: Homo sapiens
Method in brief: (§1)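 Compounds tested as ammonium salts. Cytotoxicity in CEM-SS, MT-4 or PBL cultures taken from the reduction in cellular viability. Values are means of at least two separate experiments.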

HEL [1] = assay: Antiviral activity was determined against (Herpes simplex virus -2) by concentration required to reduce virus induced cytopathogenicity by 50%.; type: functional, cell-based; conditions: Homo sapiens
HEL [2] = assay: Antiviral activity was determined against Herpes simplex virus -1 TK- in HEL cells by measuring concentration required to reduce virus induced cytopathogenicity by 50%.; type: functional, cell-based; conditions: Homo sapiens
HEL [3] = assay: Antiviral activity was determined against Herpes simplex virus -1 TK-/TK+ in HEL cells by measuring concentration required to reduce virus induced cytopathogenicity by 50%.; type: functional, cell-based; conditions: Homo sapiens
HEL [4] = assay: Antiviral activity was determined against Herpes simplex virus -1 in HEL cells by measuring concentration required to reduce virus induced cytopathogenicity by 50%.; type: functional, cell-based; conditions: Homo sapiens
HEL [5] = assay: Antiviral activity was determined against Human cytomegalovirus (strain Davis) in HEL cells by measuring concentration required to reduce virus induced cytopathogenicity by 50%.; type: functional, cell-based
HEL [6] = assay: Antiviral activity was determined against Vaccinia virus in HEL cells by measuring concentration required to reduce virus induced cytopathogenicity by 50%.; type: functional, cell-based; conditions: Homo sapiens
HEL [7] = assay: Antiviral activity was determined against Vesicular stomatitis virus in HEL cells by measuring concentration required to reduce virus induced cytopathogenicity by 50%.; type: functional, cell-based; conditions: Homo sapiens
HEL [8] = assay: Antiviral activity against HEL cells by measuring minimum cytotoxic concentration that causes a microscopically detectable alteration of normal cell morphology after 2 day of treatment.; type: functional; conditions: Homo sapiens, 48 h
[9] = target: Human immunodeficiency virus type 1 integrase (Human immunodeficiency virus 1, UniProt Q7ZJM1); assay: Inhibition of HIV -1 Integrase
Method in brief: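 Purified HIV-1 integrase. 3'-processing and strand-transfer (integration) activities were measured with synthetic double-stranded oligonucleotides mimicking viral DNA ends. Compounds tested as ammonium salts. Values are means of at least two experiments.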

MOLT-4 [10] = assay: Giant cell formation between HIV-1 (HTLV-IIIB) infected HUT-78 cells and uninfected MOLT-4(clone-8)cells; type: functional, cell-based; conditions: Homo sapiens
Method in brief: (§2)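 Syncytium assay: HUT-78 cells persistently infected with HIV-1 (HTLV-IIIB) or HIV-2 (LAV-2ROD) were co-cultured with uninfected MOLT-4 (clone 8) cells, and giant-cell formation was scored. Compounds tested as ammonium salts. Values are means of at least two experiments.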

MOLT-4 [11] = assay: Giant cell formation between HIV-2 (LAV-2 rod) infected HUT-78 cells and uninfected MOLT-4(clone-8)cells; type: functional, cell-based; conditions: Homo sapiens; method in brief: as §2
MT4 [12] = assay: Cytotoxical effect against MT-4 cell lines was determined by reduction of cellular viability; type: functional; conditions: Homo sapiens; method in brief: as §1
MT4 [13] = assay: Viral cytopathicity against HIV -2 (LAV-2 rod)strain determined in MT-4 cells; type: functional, cell-based; conditions: Homo sapiens
MT4 [14] = assay: Viral cytopathicity against HIV -I (HTLV-IIIb) strain determined in MT-4 cells; type: functional, cell-based; conditions: Homo sapiens
[15] = target: Human immunodeficiency virus type 1 protease (Human immunodeficiency virus 1, UniProt Q72874); assay: Inhibition of HIV -1 protease
Method in brief: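 Purified HIV-1 protease with the peptide substrate Ala-Ser-Glu-Asn-Tyr-Pro-Ile-Val-Glu-amide. Cleavage quantified by reverse-phase HPLC. Compounds tested as ammonium salts. Values are means of at least two experiments.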

Homo sapiens [16] = organism: Homo sapiens; assay: Inhibition of p24 production in Peripheral blood lymphocytes; type: functional, organism-based
Method in brief: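 Phytohemagglutinin-stimulated peripheral blood lymphocytes infected with HIV-1 WUJO. Read-out is virion-associated p24 production. Compounds tested as ammonium salts. Values are means of at least two experiments.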

Homo sapiens [17] = organism: Homo sapiens; assay: Cytotoxical effect against PBL cell lines was determined by reduction of cellular viability; type: functional; method in brief: as §1
HeLa [18] = assay: Antiviral activity was determined against Respiratory syncytial virus(strain Long) in HeLa cells by measuring concentration required to reduce virus induced cytopathogenicity by 50%.; type: functional, cell-based; conditions: Homo sapiens
Method in brief: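 RSV cytopathicity in HeLa cells. Compound added immediately after virus infection and left in the culture. Virus-induced cytopathogenicity scored at day 5 post-infection. IC50 in μg/mL.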

HeLa [19] = assay: Antiviral activity against HeLa cells by measuring minimum cytotoxic concentration that causes a microscopically detectable alteration of normal cell morphology after 2 day of treatment.; type: functional; conditions: Homo sapiens, 48 h
MDCK [20] = assay: Antiviral activity against MDCK cells by measuring minimum cytotoxic concentration that causes a microscopically detectable alteration of normal cell morphology after 2 day of treatment.; type: functional; conditions: Canis lupus familiaris, 48 h
MDCK [21] = assay: Antiviral activity was determined against Influenza virus A(strain Ishikawa) in MDCK cells by measuring concentration required to reduce virus induced cytopathogenicity by 50%.; type: functional, cell-based; conditions: Canis lupus familiaris
Method in brief: (§3)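 Tested in MDCK cells, with compound applied right after infection and left on. Cytopathic effect of influenza A (Ishikawa) or B (Singapore) was read at day 5 pi. IC50 is the concentration halving cytopathogenicity, in µg/mL.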

MDCK [22] = assay: Antiviral activity was determined against Influenza virus B(strain Singapore) MDCK cells by measuring concentration required to reduce virus induced cytopathogenicity by 50%.; type: functional, cell-based; conditions: Canis lupus familiaris; method in brief: as §3
Vero [23] = assay: Antiviral activity against Vero cells by measuring minimum cytotoxic concentration that causes a microscopically detectable alteration of normal cell morphology after 2 day of treatment.; type: functional; conditions: Chlorocebus sabaeus, 48 h
Vero [24] = assay: Antiviral activity was determined against Junin virus in Vero cells by measuring concentration required to reduce virus induced cytopathogenicity by 50%.; type: functional, cell-based; conditions: Chlorocebus sabaeus
Vero [25] = assay: Antiviral activity was determined against Tacaribe virus in Vero cells by measuring concentration required to reduce virus induced cytopathogenicity by 50%.; type: functional, cell-based; conditions: Chlorocebus sabaeus

Sequence of Human immunodeficiency virus type 1 integrase (Q7ZJM1 whole entry): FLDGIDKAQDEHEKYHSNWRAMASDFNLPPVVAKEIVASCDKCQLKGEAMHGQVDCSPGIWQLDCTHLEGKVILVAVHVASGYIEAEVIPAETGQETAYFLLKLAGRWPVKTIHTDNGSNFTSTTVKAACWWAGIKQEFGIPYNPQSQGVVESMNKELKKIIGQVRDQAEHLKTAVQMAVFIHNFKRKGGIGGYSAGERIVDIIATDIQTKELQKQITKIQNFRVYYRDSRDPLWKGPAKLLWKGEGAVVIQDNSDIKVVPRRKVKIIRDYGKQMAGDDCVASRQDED

Row | SMILES | CC50 (CCRF-CEM) | IC50 (HEL [1]) | IC50 (HEL [2]) | IC50 (HEL [3]) | IC50 (HEL [4]) | IC50 (HEL [5]) | IC50 (HEL [6]) | IC50 (HEL [7]) | MCC (HEL [8]) | IC50 [9] | IC50 (MOLT-4 [10]) | IC50 (MOLT-4 [11]) | CC50 (MT4 [12]) | IC50 (MT4 [13]) | IC50 (MT4 [14]) | IC50 [15] | IC50 (Homo sapiens [16]) | CC50 (Homo sapiens [17]) | IC50 (HeLa [18]) | MCC (HeLa [19]) | further results
1 | CC(C)CCCC(C)[C@H]1CC[C@H]2[C@@H]3CCC4C[C@@H](CCC=C(c5cc(Cl)c(O)c(C(=O)O)c5)c5cc(Cl)c(O)c(C(=O)O)c5)CC[C@]4(C)[C@H]3CC[C@]12C (stereo not given in full) | > 200 µM | 7.4 µg/mL (≈ 9.64 µM) | > 20 µg/mL | 20 µg/mL (≈ 26 µM) | 10 µg/mL (≈ 13 µM) | 2.7 µg/mL (≈ 3.52 µM) | > 20 µg/mL | 10 µg/mL (≈ 13 µM) | > 100 µg/mL | 25 µM | 25 µM | 25 µM | > 125 µM | 4 µM | 1.8 µM | 1.5 µM | 33 µM | 67 µM | – | – | –
2 | CC(C)CCCC(C)[C@H]1CC[C@H]2[C@@H]3CCC4CC(=C(c5cc(Cl)c(O)c(C(=O)O)c5)c5cc(Cl)c(O)c(C(=O)O)c5)CC[C@]4(C)[C@H]3CC[C@]12C (stereo not given in full) | > 200 µM | 12 µg/mL (≈ 16.5 µM) | > 20 µg/mL | > 20 µg/mL | > 20 µg/mL | 2.35 µg/mL (≈ 3.24 µM) | > 20 µg/mL | > 20 µg/mL | > 50 µg/mL | > 100 µM | 24 µM | 24 µM | 36.7 µM | 6 µM | 2.5 µM | 0.35 µM | 59.3 µM | 78 µM | 20 µg/mL (≈ 27.6 µM) | 100 µg/mL | MCC (MDCK [20]): > 200 µg/mL; IC50 (MDCK [21]): 14 µg/mL (≈ 19.3 µM); IC50 (MDCK [22]): > 200 µg/mL; MCC (Vero [23]): 200 µg/mL; IC50 (Vero [24]): 16 µg/mL (≈ 22 µM); IC50 (Vero [25]): 20 µg/mL (≈ 27.6 µM)
3 | CC(CCC=C(c1cc(Cl)c(O)c(C(=O)O)c1)c1cc(Cl)c(O)c(C(=O)O)c1)[C@H]1CC[C@H]2[C@@H]3CC[C@@H]4CC(F)(F)CC[C@]4(C)[C@H]3CC[C@]12C (stereo not given in full) | 38.5 µM | > 20 µg/mL | > 20 µg/mL | > 20 µg/mL | 20 µg/mL (≈ 27.8 µM) | 11 µg/mL (≈ 15.3 µM) | 20 µg/mL (≈ 27.8 µM) | > 20 µg/mL | 50 µg/mL | 2.2 µM | 8 µM | 24 µM | 34 µM | 3.5 µM | 27.7 µM | 0.39 µM | 24 µM | 69.5 µM | 4 µg/mL (≈ 5.56 µM) | 20 µg/mL | MCC (MDCK [20]): 12 µg/mL; IC50 (MDCK [21]): > 12 µg/mL; IC50 (MDCK [22]): > 12 µg/mL; MCC (Vero [23]): 20 µg/mL; IC50 (Vero [24]): > 5 µg/mL; IC50 (Vero [25]): > 5 µg/mL
